Source: PubChem BioAssay (several laboratories)
Shown are actives, neighbours in structure and some others; about 8.7% of the full set was active somewhere.
Ecoli WT expand – growth inhibitors of E. coli BW25113 wild type | hit rate 0.15% among 98,000 | OD600 absorbance | AID 710 | growth inhibition, % at 100 µM;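 active = growth inhibition above about 50% at one test dose, limit read from the data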;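 note: growth measured after 20 h incubation at 37 °C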
PostGolgi ctrl – yeast control strain growth, post-Golgi counter-screen | efflux-deficient yeast background strain, growth absorbance A615, 16 h | inhibition, % at 10 µM | hit rate 5% among 98,000 | AID 738
PTK2B oligo ant – Pyk2 (human) oligomerization antagonism; Q14289; Q293 cells, Pyk2 FERM NanoBiT luminescence; stronger effect = lower value; z-score (the deposit names both 25 µM and 10 µM); hit rate 0.83% among 99,000; AID 1347419;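 active = Z-score of -3 or lower, scaled per plate to the spread of control and sample wells; inactive = z-score above -3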;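 note: negative z-score means lost luminescence so less FERM oligomerization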
Cav3 T inh – human Cav3.2 channel inhibition, primary screen; O95180; Cav3.2-expressing cells, Fluo-4 calcium fluorescence FDSS; stronger effect = lower value; B-score at 10 µM; hit rate 4% among 100,000;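 active = single-dose well whose peak fluorescence ratio is a statistical outlier from its plate by either plate-standardised score or position-corrected B-score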
Ecoli tolC – growth inhibitors of E. coli BW25113 tolC mutant | OD615 | growth inhibition, % at 10 µM (by protocol) | hit rate 2.2% among 65,000 | AID 573;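 active = growth inhibition at or above a cutoff equal to the mean over every tested compound plus 3 SD, cut at about 60% in these data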;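 note: growth measured after 20 h incubation at 37 °C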
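Test system: E. coli BW25113 ΔtolC::kan bacteria | Medium: Kanamycin-containing LB broth (50 µg/mL) | Dosing: One dose of 10 µM final | Times: 20 h incubation with compound, 37 °C | Detection: Optical density read at 615 nm | Read-out basis: Percent growth inhibition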
PostGolgi yeast – growth inhibition of a yeast mutant, post-Golgi transport screen; post-Golgi transport phenotypic cell assay; inhibition, % at 10 µM; hit rate 0.9% among 98,000;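 note: yeast cells grown in 1536-well plates; yeast grown about 18 h at 30C before absorbance read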
The depositor's hits bear a star. Cut-off read from the data, not from the text of the source, unless noted: active = inhibition above about 30%; inactive = the rest.

Screening COc1ccc(-n2c(O)c(C(C)=NCc3ccco3)c(=O)[nH]c2=O)cc1 returned Ecoli WT expand -1, PostGolgi ctrl 38*, PTK2B oligo ant 0.49, Cav3 T inh -0.2, Ecoli tolC -10 and PostGolgi yeast -4.
`CCCCn1c(O)c(C(CC)=NCCCN(C)C)c(=O)[nH]c1=O` gave Ecoli WT expand 9, PostGolgi ctrl 0, PTK2B oligo ant 0.69, Cav3 T inh 0.5, Ecoli tolC -14 and PostGolgi yeast 5.
Screening O=C(c1ccccc1F)c1cn(CC(=O)N2CCOCC2)c2ccccc12 returned Ecoli WT expand -11, PostGolgi ctrl 13, PTK2B oligo ant 0.92, Cav3 T inh 0.81 and PostGolgi yeast 1.
Screening Fc1ccc(CCNCc2ccc(Cl)c(Cl)c2)cc1 returned Ecoli WT expand 67*, PostGolgi ctrl 6, PTK2B oligo ant 2.1, Cav3 T inh -1.5 and PostGolgi yeast -12.
CCCCn1c(O)c(C(CC)=NCc2ccc(F)cc2)c(=O)[nH]c1=O was read as Ecoli WT expand 4, PostGolgi ctrl 31*, PTK2B oligo ant -1.6, Cav3 T inh -3.2 and PostGolgi yeast 23.
Screening O=C(Cn1cc(C(=O)c2ccccc2F)c2ccccc21)NCc1ccco1 returned Ecoli WT expand -3, PostGolgi ctrl 3, PTK2B oligo ant -3.2*, Cav3 T inh -0.3, Ecoli tolC -18 and PostGolgi yeast -4.
For FC(F)(F)/C(=N\P(=S)(N1CCOCC1)N1CCOCC1)N1CCOCC1 the results were Ecoli WT expand -3, PostGolgi ctrl 5, PTK2B oligo ant -0.96, Cav3 T inh -0.021, Ecoli tolC -11 and PostGolgi yeast 19.
`Cc1cccc(C)c1NC(=O)c1cccn(Cc2ccc3c(c2)OC(F)(F)O3)c1=O` gave Ecoli WT expand -5, PostGolgi ctrl 75*, PTK2B oligo ant -1.8 and PostGolgi yeast -11.
`CN(C)C1=C(C#N)C(c2ccccc2)=NP(N(C)C)(N(C)C)=N1` gave Ecoli WT expand -10, PostGolgi ctrl -1, PTK2B oligo ant -1.4, Cav3 T inh -0.35, Ecoli tolC -5 and PostGolgi yeast -5.
C/C(=C/C=C/[C@@H](C)C(=O)O)[C@H]1CN[C@H](C(=O)O)[C@H]1CC(=O)O was read as Cav3 T inh -0.081.
`CCCCCCN=C(C)c1c(O)n(CCCC)c(=O)[nH]c1=O` gave Ecoli WT expand -1, PostGolgi ctrl 38*, PTK2B oligo ant -1.5, Cav3 T inh -1.2, Ecoli tolC 8 and PostGolgi yeast 9.
`CC(=O)N1N=C2C3CCN(CC3)C2C1c1ccccc1` (configuration not stated) gave Ecoli WT expand 6, PostGolgi ctrl -3, PTK2B oligo ant -0.12, Cav3 T inh -3.9* and PostGolgi yeast 16.
For O=C(Nc1cccc(C(F)(F)F)c1)c1cccn(Cc2ccc3c(c2)OC(F)(F)O3)c1=O the results were Ecoli WT expand -19, PostGolgi ctrl 32*, PTK2B oligo ant 2.1 and PostGolgi yeast 8.
For CCC1C2Cn3c(nc4ccccc43)C1N(C)O2 (configuration not stated) the results were Cav3 T inh 0.14.
Screening CCCCn1c(O)c(C(C)=NCCCN(CC)CC)c(=O)[nH]c1=O returned Ecoli WT expand -4, PostGolgi ctrl 0, PTK2B oligo ant 1.9, Cav3 T inh -0.0096, Ecoli tolC -28 and PostGolgi yeast -3.
CCN(CCCl)Cc1ccccc1Br was read as Cav3 T inh -5.1*.
Screening CCC(C)NC(=O)c1c(N)n(CC2CCCO2)c2nc3ccccc3nc12 (configuration not stated) returned Ecoli WT expand -16, PostGolgi ctrl 56*, PTK2B oligo ant -0.19, Cav3 T inh -8.7*, Ecoli tolC 4 and PostGolgi yeast 0.
Screening CC12CN3CC(C)(CN(C1)P3(=O)Oc1ccccc1)C2=O (configuration not stated) returned Ecoli WT expand -1, PostGolgi ctrl 0, PTK2B oligo ant 0.52, Cav3 T inh 0.47, Ecoli tolC -12 and PostGolgi yeast 21.
Cc1ccc2cccc(OC(=O)N(C)c3ccccc3)c2n1 was read as Ecoli WT expand 3, PostGolgi ctrl -2, PTK2B oligo ant 0.77, Cav3 T inh -1.8, Ecoli tolC 5 and PostGolgi yeast 2.
For CC(C)CCNC(=O)c1c(N)n(CC2CCCO2)c2nc3ccccc3nc12 (configuration not stated) the results were Ecoli WT expand -10, PostGolgi ctrl 57*, PTK2B oligo ant -1.2, Cav3 T inh -4.2* and PostGolgi yeast -2.
